{"source": "ChEMBL document CHEMBL4024778", "about": "“From Experiments to a Fast Easy-to-Use Computational Methodology to Predict Human Aldehyde Oxidase Selectivity and Metabolic Reactions” (J Med Chem, 2018)", "key": {"[1]": {"tested_on": "Liver", "experiment": "Drug metabolism in human liver microsomes assessed as formation of 2-(pyrrolidin-1-yl)aniline after 60 mins", "format": "ADME, microsome", "conditions": "1 h"}, "[2]": {"tested_on": "Liver", "experiment": "Drug metabolism in human liver microsomes after 60 mins", "format": "ADME, microsome", "conditions": "1 h"}, "[3]": {"tested_on": "Liver", "experiment": "Drug metabolism in human liver cytosol assessed as formation of 2-(pyrrolidin-1-yl)aniline at 10 uM after 60 mins by LC-MS/MS analysis", "format": "ADME, tissue-based", "conditions": "1 h", "summary_of_the_method": "(§1)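 Pooled human liver cytosol incubated with 10 μM substrate at pH 7.4 and 37 °C with 1 mM MgCl2·6H2O. Reactions stopped at 0 and 60 min with ice-cold acetonitrile containing 0.6 μM labetalol as internal standard, alongside a compound-free blank. Protein removed by centrifugation. Supernatant analysed by LC-MS/MS on a QTOF with electrospray ionization, using one of three reversed-phase gradient methods.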"}, "[4]": {"tested_on": "Liver", "experiment": "Drug level in human liver cytosol treated with N1-(pyrimidin-2-yl)-N2-(quinoxalin-2-yl)ethane-1,2-diamine at 10 uM after 60 mins by LC-MS/MS analysis", "format": "ADME, tissue-based", "conditions": "1 h", "summary_of_the_method": "as §1"}, "[5]": {"tested_on": "Liver", "experiment": "Drug level in human liver cytosol treated with N-(2-(Pyrrolidin-1-yl)phenyl)-1H-indole-2-carboxamide at 10 uM after 60 mins by LC-MS/MS analysis", "format": "ADME, tissue-based", "summary_of_the_method": "as §1"}, "[6]": {"tested_on": "Liver", "experiment": "Drug level in human liver microsomes treated with N-((1H-Indol-2-yl)methyl)-2-(pyrrolidin-1-yl)aniline after 60 mins", "format": "ADME, microsome"}, "[7]": {"tested_on": "Liver", "experiment": "Drug level in human liver microsomes treated with N1-(Naphthalen-2-yl)-N2-(pyrimidin-2-yl)ethane-1,2-diamine after 60 mins by LC-MS/MS analysis", "format": "ADME, microsome", "conditions": "1 h"}, "[8]": {"molecular_target": "T1, Cytochrome P450 3A4 (Homo sapiens, UniProt P08684)", "T1 sequence (P08684 whole entry)": "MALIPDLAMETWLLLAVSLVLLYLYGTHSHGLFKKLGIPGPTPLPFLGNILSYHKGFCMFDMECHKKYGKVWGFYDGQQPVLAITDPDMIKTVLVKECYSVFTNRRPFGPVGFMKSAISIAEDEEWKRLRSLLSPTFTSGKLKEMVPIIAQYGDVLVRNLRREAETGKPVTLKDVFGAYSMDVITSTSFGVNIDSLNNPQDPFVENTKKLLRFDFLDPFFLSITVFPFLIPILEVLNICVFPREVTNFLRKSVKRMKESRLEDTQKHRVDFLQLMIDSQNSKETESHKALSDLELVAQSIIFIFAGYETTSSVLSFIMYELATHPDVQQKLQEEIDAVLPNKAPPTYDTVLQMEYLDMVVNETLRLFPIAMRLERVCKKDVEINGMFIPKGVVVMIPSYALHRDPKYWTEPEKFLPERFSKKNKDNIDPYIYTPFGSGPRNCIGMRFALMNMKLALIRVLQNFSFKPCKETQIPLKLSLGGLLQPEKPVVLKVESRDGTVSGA", "experiment": "Drug level treated with N1-(Naphthalen-2-yl)-N2-(pyrimidin-2-yl)ethane-1,2-diamine assessed as CYP3A4 (unknown origin)-mediated metabolite formation after 60 mins", "format": "ADME", "conditions": "1 h"}, "[9]": {"molecular_target": "T1, Cytochrome P450 3A4", "experiment": "Drug metabolism assessed as CYP3A4 (unknown origin)-mediated formation of 2-(pyrimidin-2-ylamino)ethanol after 60 mins", "format": "ADME", "conditions": "1 h"}, "[10]": {"tested_on": "Liver", "experiment": "Drug metabolism in human liver microsomes assessed as formation of 2-(pyrimidin-2-ylamino)ethanol after 60 mins", "format": "ADME, microsome", "conditions": "1 h"}, "[11]": {"tested_on": "Liver", "experiment": "Drug metabolism in human liver cytosol assessed as formation of 3-(2-(pyrimidin-2-ylamino)ethylamino)quinoxalin-2(1H)-one at 10 uM after 60 mins by LC-MS/MS analysis", "format": "ADME, tissue-based", "summary_of_the_method": "as §1"}}}
{"smiles": "c1ccc(N2CCCC2)c(NCc2cc3ccccc3[nH]2)c1", "values": [{"measurement": "Drug metabolism", "setting": "[1]", "value": "Metabolite_Detected"}]}
{"smiles": "O=C(Nc1ccccc1N1CCCC1)c1cc2ccccc2[nH]1", "values": [{"measurement": "Drug metabolism", "setting": "[2]", "value": "Metabolite_Notdetected"}, {"measurement": "Drug metabolism", "setting": "[3]", "value": "Metabolite_Detected"}]}
{"smiles": "O=c1[nH]c2ccccc2nc1NCCNc1ncccn1", "values": [{"measurement": "Drug metabolism", "setting": "[4]", "value": "Metabolite_Detected"}]}
{"smiles": "Nc1ccccc1N1CCCC1", "values": [{"measurement": "Drug metabolism", "setting": "[5]", "value": "Metabolite_Detected"}, {"measurement": "Drug metabolism", "setting": "[6]", "value": "Metabolite_Detected"}]}
{"smiles": "OCCNc1ncccn1", "values": [{"measurement": "Drug metabolism", "setting": "[7]", "value": "Metabolite_Detected"}, {"measurement": "Drug metabolism", "setting": "[8]", "value": "Metabolite_Detected"}]}
{"smiles": "c1cnc(NCCNc2ccc3ccccc3c2)nc1", "values": [{"measurement": "Drug metabolism", "setting": "[9]", "value": "Metabolite_Detected"}, {"measurement": "Drug metabolism", "setting": "[10]", "value": "Metabolite_Detected"}]}
{"smiles": "c1cnc(NCCNc2cnc3ccccc3n2)nc1", "values": [{"measurement": "Drug metabolism", "setting": "[2]", "value": "Metabolite_Notdetected"}, {"measurement": "Drug metabolism", "setting": "[11]", "value": "Metabolite_Detected"}]}
